Consider 20 compounds from ChEMBL document CHEMBL1151962, “Identification of N,1,4,4-tetramethyl-8-{[4-(4-methylpiperazin-1-yl)phenyl]amino}-4,5-dihydro-1H-pyrazolo[4,3-h]quinazoline-3-carboxamide (PHA-848125), a potent, orally available cyclin dependent kinase inhibitor” (J Med Chem, 2009).

The test system of data set [1] is A2780. Briefly: Antiproliferative activity against human A2780 cells after 72 hrs by cell Titer_Glo assay. The data set is classed as functional, cell-based. The settings on record: A2780, 72 h. An outline of the steps:
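A2780 cells were seeded at 10000–30000 cells/cm² in medium with 10% FCS. After 24 h they were treated with serial dilutions of compound, in two replicates. Cell amount was read by Cell Titer Glo 72 h after treatment. IC50 came from sigmoidal fitting.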

A short description of data set [2]: Solubility at pH 7. Conditions: buffer. It is filed as physicochemical.
The target of data set [3] is T1, Aurora kinase A (Homo sapiens, UniProt O14965).
T1 sequence (O14965 whole entry): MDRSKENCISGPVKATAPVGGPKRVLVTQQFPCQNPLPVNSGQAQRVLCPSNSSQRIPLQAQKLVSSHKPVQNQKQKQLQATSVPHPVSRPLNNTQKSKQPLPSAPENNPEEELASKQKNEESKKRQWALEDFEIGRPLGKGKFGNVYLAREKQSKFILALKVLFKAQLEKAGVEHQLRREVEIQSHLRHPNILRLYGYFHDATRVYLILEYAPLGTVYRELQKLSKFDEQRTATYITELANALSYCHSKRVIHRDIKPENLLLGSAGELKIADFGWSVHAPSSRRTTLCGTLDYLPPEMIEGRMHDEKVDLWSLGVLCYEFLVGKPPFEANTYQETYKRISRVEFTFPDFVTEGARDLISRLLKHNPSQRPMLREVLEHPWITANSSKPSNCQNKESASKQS
Nature of the data set: Inhibition of Aurora A.

Data set [4] has as its target Cyclin-dependent kinase 2 (Homo sapiens, UniProt P24941). Nature of the data set: Inhibition of CDK2/Cyclin A.

By IC50 is commonly meant the concentration needed to halve the response being measured. Higher therefore signals lower potency. What is called solubility is the concentration that dissolves in the medium under given conditions. Low values mean a poorly soluble substance, high ones a readily soluble substance.

Structures are written as SMILES. Values after ≈ are worked out from the molar mass of the structure shown.

On to `CNC(=O)c1nn(C)c2c1C(C)(C)Cc1cnc(Nc3cccc(N4CCOCC4)c3)nc1-2`, for which the results for the IC50 in data set [1], in data set [3] and in data set [4] were 700 nM, 625 nM and 248 nM, respectively. In data set [2], this compound gave a solubility of 51 µM (≈ 22.8 µg/mL).

In turn, `Cn1nc(C(N)=O)c2c1-c1nc(Nc3ccccc3)ncc1CC2` returned a solubility in data set [2] of 3 µM (≈ 0.961 µg/mL). This counts as single-digit micromolar.

Take `CNC(=O)c1nn(C)c2c1CCc1cnc(Nc3ccc(N4CCN(C)CC4)cc3)nc1-2`: the IC50 in data set [1] turned out to be 190 nM; in data set [3] it was 175 nM; in data set [4], 45 nM. This compound also returned a solubility in data set [2] of 211 µM (≈ 91.3 µg/mL).

On to `CNC(=O)c1nn(C)c2c1C(C)(C)Cc1cnc(Nc3cccc(CN4CCN(C)CC4)c3)nc1-2`, for which the IC50 in data set [1] is 570 nM; in data set [3], 1180 nM; in data set [4] it was 59 nM. The compound also showed a solubility in data set [2] of 162 µM (≈ 76.9 µg/mL).

Regarding `CNC(=O)c1nn(C)c2c1CCc1cnc(Nc3ccccc3)nc1-2`, the solubility in data set [2] worked out at 1 µM (≈ 0.334 µg/mL).

For the compound `CNC(=O)c1nn(C)c2c1C(C)(C)Cc1cnc(Nc3ccc(CN(C)C)cc3)nc1-2`, the IC50 in data set [1] is 110 nM; in data set [3] it was > 5000 nM; in data set [4], 35 nM. In data set [2], this compound came in with a solubility of 206 µM (≈ 86.4 µg/mL).

Take `CNC(=O)c1nn(C)c2c1C(C)(C)Cc1cnc(Nc3ccc(CN4CCN(C)CC4)cc3)nc1-2`: the IC50 was found to be 240 nM in data set [1], 1620 nM in data set [3] and 55 nM in data set [4]. In data set [2], this compound came in with a solubility of 170 µM (≈ 80.7 µg/mL).

Turning to `CNC(=O)c1nn(C)c2c1C(C)(C)Cc1cnc(Nc3ccc(OC4CCN(C)CC4)cc3)nc1-2`, the IC50 in data set [1] turned out to be 170 nM; in data set [3], 1340 nM; in data set [4], 29 nM. For the same compound, the solubility in data set [2] turned out to be 183 µM (≈ 87 µg/mL).

With `Cn1nc(C(=O)NCCO)c2c1-c1nc(Nc3ccccc3)ncc1CC2`, the IC50 stood at 2380 nM in data set [1], 364 nM in data set [3] and 74 nM in data set [4]. For the same compound, the solubility in data set [2] amounted to 7 µM (≈ 2.55 µg/mL).

On to `CN1CCN(c2ccc(Nc3ncc4c(n3)-c3c(c(C(N)=O)nn3C)CC4)cc2)CC1`, for which the IC50 came out at 30 nM in data set [1], 53 nM in data set [3] and 2 nM in data set [4]. For the same compound, the solubility in data set [2] stood at 156 µM (≈ 65.3 µg/mL).

Regarding `Cn1nc(C(N)=O)c2c1-c1nc(Nc3ccc(N4CCOCC4)cc3)ncc1CC2`, the IC50 in data set [1] is 120 nM; in data set [3] it was 51 nM; in data set [4], 14 nM. Besides, the solubility in data set [2] was 10 µM (≈ 4.05 µg/mL).

As to `CNC(=O)c1nn(C)c2c1C(C)(C)Cc1cnc(Nc3ccc(N(C)C)cc3)nc1-2`, the IC50 in data set [1] was 500 nM; in data set [3] it was 855 nM; in data set [4], 59 nM. Moreover, in data set [2], the concentration in solution (solubility) came to 56 µM (≈ 22.7 µg/mL).

With `Cn1nc(C(N)=O)c2c1-c1nc(Nc3ccccc3)ncc1CC2(C)C`, the IC50 in data set [1] was 170 nM; in data set [3], > 10000 nM; in data set [4], 24 nM. Also, the solubility in data set [2] is < 1 µM.

On to `CNC(=O)c1nn(C)c2c1C(C)(C)Cc1cnc(Nc3cccc(N4CCN(C)CC4)c3)nc1-2`, for which the values for the IC50 in data set [1], in data set [3] and in data set [4] were 530 nM, 1000 nM and 31 nM, respectively. This compound also yielded a solubility in data set [2] of 182 µM (≈ 83.8 µg/mL).

With `Cn1nc(C(=O)NCc2ccccc2)c2c1-c1nc(Nc3ccccc3)ncc1CC2`, the results for the IC50 in data set [1], in data set [3] and in data set [4] were 580 nM, 374 nM and 1050 nM, respectively. Also, the solubility in data set [2] came out at 1 µM (≈ 0.41 µg/mL).

Regarding `CNC(=O)c1nn(C)c2c1C(C)(C)Cc1cnc(Nc3cccc(CN4CCOCC4)c3)nc1-2`, the results for the IC50 in data set [1], in data set [3] and in data set [4] were 870 nM, 638 nM and 160 nM, respectively. For the same compound, in data set [2], the solubility was determined as 121 µM (≈ 55.8 µg/mL).

On to `CNC(=O)c1nn(C)c2c1C(C)(C)Cc1cnc(Nc3ccc(N4CCOCC4)cc3)nc1-2`, for which the IC50 was 370 nM in data set [1], 649 nM in data set [3] and 137 nM in data set [4]. This compound also registered a solubility in data set [2] of 46 µM (≈ 20.6 µg/mL).

The compound `Cn1nc(C(=O)NC2CCCC2)c2c1-c1nc(Nc3ccccc3)ncc1CC2` yielded a solubility in data set [2] of 1 µM (≈ 0.388 µg/mL).

For `Cn1nc(C(=O)Nc2ccccc2)c2c1-c1nc(Nc3ccccc3)ncc1CC2`, the solubility in data set [2] was 1 µM (≈ 0.396 µg/mL).

As for `Cn1nc(C(=O)NC2CC2)c2c1-c1nc(Nc3ccccc3)ncc1CC2`, in data set [2], the solubility is 1 µM (≈ 0.36 µg/mL).
